Bioassay records deposited in PubChem by The Scripps Research Institute Molecular Screening Center.
OX1R antag-1: OX1R (HCRTR1) antagonists, primary screen, fluorescence, CHO/OX1R cells, Fluo-8 calcium, orexin A; Orexin/Hypocretin receptor type 1 (Homo sapiens), O43613; Fluo-8 calcium fluorescence; inhibition, % at 5 µM; 330,000 compounds, 0.43% hits;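 active means inhibition above its plate's threshold, mean inhibition of all tested compounds on the plate plus 3 SD, cut at about 37% in these data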
CHO parental Ca: ATP-evoked calcium signal inhibitors, parental CHO, primary screen, counter-screen for OX1R antagonist project, cell-based, fluorescence, Fluo-8 calcium dye; parental CHO-K1, ATP-induced calcium, Fluo-8 fluorescence; inhibition, % at 5.6 µM; 330,000 compounds, 0.63% hits; AID 463079, 2010;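 active means inhibition above that plate's mean sample inhibition plus 3 SD, cut at about 26% in these data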
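Assay system: parental CHO cells; Read-out basis: percent inhibition of ATP-evoked calcium rise, normalized to controls; Benchmarks: ATP and no-ATP DMSO wells; Compound dosing: single nominal dose of 5.6 µM per compound; Signal: Fluo-8 calcium dye fluorescence; Also added: ATP as calcium-mobilizing challenge; Repeats: singlicate.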
TAAR1 agonist: human TAAR1 agonists, primary screen, Fluo-8 calcium fluorescence, CHO RD-HGA16 cells. Trace amine-associated receptor 1 (Homo sapiens), Q96RJ0. vehicle wells 0%, saturating PEA agonist 100%. activation, % at 3 µM. 360,000 compounds, 0.99% hits. AID 624467, 2012;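 active means activation above the mean activation of all test compounds in the run plus 3 SD, cut at about 38% in these data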
Target sequence (Q96RJ0 whole entry, looked up): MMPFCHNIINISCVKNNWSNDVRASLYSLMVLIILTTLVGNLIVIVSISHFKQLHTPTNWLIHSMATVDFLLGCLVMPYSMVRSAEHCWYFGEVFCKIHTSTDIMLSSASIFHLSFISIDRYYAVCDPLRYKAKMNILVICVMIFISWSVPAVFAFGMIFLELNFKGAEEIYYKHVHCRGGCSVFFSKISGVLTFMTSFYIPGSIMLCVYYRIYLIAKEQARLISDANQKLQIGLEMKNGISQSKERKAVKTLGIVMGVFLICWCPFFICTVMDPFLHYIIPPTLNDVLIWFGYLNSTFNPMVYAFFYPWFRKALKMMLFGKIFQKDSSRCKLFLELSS
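System: CHO-derived RD-HGA16 cells with stable Gα16 and human TAAR1. Times: 17-24 h plating, Fluo-8 75 min 37 °C, 30 min RT. Measured by: calcium-sensitive Fluo-8 signal, excitation 470-495, emission 515-575 nm. Read-out basis: % activation relative to PEA EC100 response. Control set: DMSO and PEA EC100. Repeats: no replicates (n 1).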
GPR7 antagonist: GPR7 receptor antagonists, primary screen, cell-based, fluorescence, single concentration | AID 1861, 2009 | 290,000 compounds, 1.1% hits | Neuropeptides B/W receptor type 1 (Homo sapiens), P48145 | GPR7-expressing cells, fluorescence antagonist assay | inhibition, % at 4.4 µM; in the data active means inhibition above about 16%, passing the limit was not always enough;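 further: cells stimulated with the agonist NPW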
Target sequence (P48145 whole entry, looked up): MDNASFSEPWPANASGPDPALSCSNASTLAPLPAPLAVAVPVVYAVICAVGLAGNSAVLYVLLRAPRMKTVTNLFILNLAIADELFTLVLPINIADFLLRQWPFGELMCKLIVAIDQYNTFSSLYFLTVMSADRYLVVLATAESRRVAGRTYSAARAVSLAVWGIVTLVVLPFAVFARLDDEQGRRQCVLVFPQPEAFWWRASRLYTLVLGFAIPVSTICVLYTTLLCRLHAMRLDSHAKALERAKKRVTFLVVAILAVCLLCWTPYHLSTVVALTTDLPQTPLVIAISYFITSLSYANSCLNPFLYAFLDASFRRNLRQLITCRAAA
TAAR1 antagonist: human TAAR1 antagonists, primary screen, Fluo-8 calcium fluorescence, CHO RD-HGA16 cells | 360,000 compounds, 1.5% hits | antagonist | inhibition, % at 3 µM | AID 624466, 2012 | Trace amine-associated receptor 1 (Homo sapiens), Q96RJ0;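 active means inhibition above a per-plate cutoff, the mean inhibition of test compounds on that plate plus 3 SD, cut at about 49% in these data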
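Assay system: CHO-derived RD-HGA16 cells stably expressing human TAAR1 plus Gα16. Timing: 140 s kinetic read after compound, 140 s after agonist. Technique: kinetic Fluo-8 calcium fluorescence measurement. Measure: % inhibition of agonist calcium response.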
OX1R antag-2: antagonists of human orexin 1 receptor (OX1R); OX1R-expressing cells, FRET antagonist read-out; inhibition, % at 6.6 µM; 330,000 compounds, 1.8% hits; in the data active means inhibition mostly above about 38%, no sharp cut-off; inactive means mostly below about 40%
Numbers stand for hits; 0 = inactive; - = no result shown; ! = a repeat was not active. Only some compounds are listed: those with a hit (about 4.6% of all), similar ones and a draw of the others.

SMILES	OX1R antag-1	CHO parental Ca	TAAR1 agonist	GPR7 antagonist	TAAR1 antagonist	OX1R antag-2
Cc1cc(N(CCCl)CCCl)ccc1C=Cc1ccncn1	-	-	0	-	0	-
O=c1[nH]c(O)c(N=Nc2ccc3c(c2)OCCO3)c(=O)[nH]1	0	0	0	0	0	64
CCC(=NCc1ccc2c(c1)OCO2)c1c(O)n(C2CCCCC2)c(=O)[nH]c1=O	0	26	0	0	0	0
COC(=O)c1ccccc1N=Cc1c(O)[nH]c(=S)[nH]c1=O	0	0	0	0	0	0
Cc1ccc(Oc2cc(NN3CCCCC3)c([N+](=O)[O-])cc2[N+](=O)[O-])c([N+](=O)[O-])c1	0	0	0	0	0	0
Cc1ccc(-c2cc(-c3ccc(C)cc3)[n+](-c3ccccc3)c(-c3ccc(C)cc3)c2)cc1	91	71	-	-	-	0
O=C1NC(=O)N(c2ccc3c(c2)OCO3)C(=O)/C1=C\c1ccc(N2CCCCC2)o1	0	0	0	0	0	71
CNCCCc1ccccc1	0	0	43	0	0	0
CC12C=CC(=O)CC1CCC1C2CCC2(C)C(O)C(O)CC12 (stereo not drawn)	-	-	0	-	58	-
CN(CC1COc2ccccc2O1)c1nc(-c2cccnc2)nc2ccccc12 (stereo not drawn)	0	0	0	0	0	74
CN1CCc2cc3c(c4c2C1Cc1ccccc1-4)OCO3 (stereo not drawn)	0	0	0	0	0	74
Cc1c(N=Nc2c(O)n(C)c(=O)n(C)c2=O)c(=O)n(-c2ccccc2)n1C	0	0	0	0	0	64
Cc1cccc(NP(=O)(Oc2ccccc2F)Oc2ccccc2F)c1C	0	47	0	0	54	0
CCOc1ccc(-c2c(C)n(-c3ccc(OCC)cc3)c3[n+]2CCCCC3)cc1	0	40	0	46	0	0
Cn1ncnc2c(=O)n(C)c(=O)nc1-2	0	0	-	-	-	103
C=CCn1c(O)c(/C(C)=N/N2CCN(C)CC2)c(=O)[nH]c1=O	0	0	0	0	0	0
CC(=O)Nc1ccccc1C(=O)C(=O)Nc1cccc(C(=O)N2CCC3(CC2)OCCO3)c1	0	0	0	0	0	0
O=C1NC(=O)C(=Cc2ccc(SC3CCCCC3)o2)C(=O)N1	0	0	0	0	59	0
CC/C(=C\C=C\[C@@H]1C=C[C@@H]2CCC[C@H]2[C@@H]1C(=O)c1ccc[nH]1)[C@@H]1O[C@@H]([C@@H](C)C(=O)O)CC[C@@H]1C	0	48	-	0	-	0
CC1=C(O)C(=O)C=C2C1=CC=C1C2(C)CCC2(C)C3CC(C)(C(=O)O)CCC3(C)CCC12C (stereo not drawn)	-	-	41	-	74	-
C=CCn1c(O)c(C(C)=NCCc2ccccc2)c(=O)[nH]c1=O	0	0	40	0	0	0
NS(=O)(=O)c1ccc(-c2ccc(C=C3C(=O)NC(=O)NC3=O)o2)cc1	0	0	0	0	0	0
CCOC(=O)[C@]12Cc3cc(OC)ccc3[C@H]1N(C1CCCCC1)C(=O)c1ccccc12	-	-	0	-	0	-
O=c1[nH]c(O)c(N=Nc2cc(C(F)(F)F)ccc2Cl)c(=O)[nH]1	0	0	0	0	0	0
O=c1[nH]c(=S)[nH]c(O)c1N=Nc1cc(S(=O)(=O)Nc2ccc(Cl)cc2)ccc1Cl	0	0	0	-	0	0
SMILES	OX1R antag-1	CHO parental Ca	TAAR1 agonist	GPR7 antagonist	TAAR1 antagonist	OX1R antag-2
CN(C(=O)Cc1ccc(Cl)c(Cl)c1)C(CN1CCCC1)c1cccc(OCC(=O)O)c1 (stereo not drawn)	0	0	0	-	0	0
O=C(N=Nc1c(O)[nH]c(=O)[nH]c1=O)C1COc2ccccc2O1 (stereo not drawn)	0	0	0	0	0	0
Cc1ccc(-c2cc(-c3ccccc3)cc(-c3ccccc3)[n+]2-c2ccccc2)cc1	71	74	0	-	104	0
O=C(NC1CN2CCC1CC2)c1ccc(Cl)cc1 (stereo not drawn)	-	-	0	-	0	-
C[C@]12CCC3C(CC[C@H]4C[C@H](O)CC[C@]34C)C1C[C@@H](O)[C@@H]2O (stereo partly drawn)	0	0	0	-	0	0
CN1CCc2cc(O)cc3c2[C@H]1Cc1ccc(O)c(O)c1-3	0	0	0	-	0	0
Cc1cccc(C)c1-n1nnnc1C(C1CC1)N1CCC2(CC1)C(=O)NCN2c1ccccc1 (stereo not drawn)	-	-	0	-	50	-
C=CCn1c(O)c(C(CC)=Nc2ccc(N(C)C)cc2)c(=O)[nH]c1=O	0	0	0	0	0	0
C[C@]12CCC3C(CC[C@H]4C[C@H](O)CC[C@]34C)C1C[C@H](O)[C@@H]2O (stereo partly drawn)	0	0	0	-	60	0
O=C(CSC1c2ccccc2-c2ccccc21)N/N=C/c1ccccc1O	0	0	0	0	0	60
CCOc1cccc(=NC2CCCCC2)c2c(C)n(C)c(C)c12	0	0	0	0	0	0
O=c1[nH]c(=S)[nH]c(O)c1N=Nc1ccc2c(c1)OCO2	0	0	0	0	0	75
Cn1nc(-c2ccc(OCC(=O)N3CCN(Cc4ccccc4)CC3)cc2)c2ccccc2c1=O	0	36!	0	0	0	0
CC1CCCCN1C(=O)Cn1cc(C=C2C(=O)N(C)C(=O)N(C)C2=O)c2ccccc21 (stereo not drawn)	0	0	0	0	0	0
O=C(/C=C/c1ccc(F)cc1)NC(=S)N1C[C@H]2C[C@H](C1)c1cccc(=O)n1C2	0	0	0	0	0	0
Cc1ccccc1N1C(=O)NC(=O)/C(=C/c2ccc(N3CCOCC3)o2)C1=O	0	0	0	0	0	48
Cc1cccc(C)c1-n1nnnc1C(c1ccccc1)N1CCC2(CC1)C(=O)NCN2c1ccccc1 (stereo not drawn)	-	-	0	-	0	-
C1=C(c2c[nH]c3ccccc23)CCNC1	0	0	0	0	0	0
C=CCn1c(O)c(C(C)=NCCO)c(=O)[nH]c1=O	0	0	0	0	0	0
O=c1[nH]c(=S)[nH]c(O)c1N=Nc1ccc(OC(F)F)cc1	0	0	0	0	0	50
CC(C)N1CC=C(c2c[nH]c3ccccc23)CC1	0	0	38	0	0	0
O=c1[nH]c(O)c(Cc2ccc3c(c2)OCO3)c(=O)[nH]1	0	0	0	0	0	0
N[C@@H](Cc1ccccc1)C(=O)N1C[C@H]2C[C@@H](C1)c1cccc(=O)n1C2	0	0	0	0	0	0
